Reference: ChEMBL document CHEMBL3046951, “Volatile constituents from the leaves of Callicarpa japonica Thunb. and their antibacterial activities” (2004)

Assays:
Format in all cases: functional
Bacillus cereus [1] = test: Antimicrobial activity against Bacillus cereus ATCC 11778 assessed as growth inhibition rate at 6.8 mg/l after 72 hr by spectrophotometry; conditions: ATCC 11778, 72 h, read-out: GI
How it was run: (§1)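 Pure volatile compounds (purity >95%; one at 90%) were tested against B. cereus ATCC 11778. The strain was grown at 30 °C in nutrient broth for 24 h, then subcultured for 18 h. Optical density was read in a Bioscreen C every 24 h for 72 h, with 10% Tween 80 as the control.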

Bacillus cereus [2] = test: Antimicrobial activity against Bacillus cereus ATCC 11778 assessed as growth inhibition rate at 0.68 mg/l after 72 hr by spectrophotometry; conditions: ATCC 11778, 72 h, read-out: GI; how it was run: as §1
Bacillus cereus [3] = test: Antimicrobial activity against Bacillus cereus ATCC 11778 assessed as growth inhibition rate at 0.12 mg/l after 72 hr by spectrophotometry; conditions: ATCC 11778, 72 h, read-out: GI; how it was run: as §1
Bacillus cereus [4] = test: Antimicrobial activity against Bacillus cereus ATCC 11778 assessed as growth inhibition rate at 0.05 mg/l after 72 hr by spectrophotometry; conditions: ATCC 11778, 72 h, read-out: GI; how it was run: as §1
Bacillus cereus [5] = test: Antimicrobial activity against Bacillus cereus ATCC 11778 assessed as growth inhibition rate at 0.025 mg/l after 72 hr by spectrophotometry; conditions: ATCC 11778, 72 h, read-out: GI; how it was run: as §1
Salmonella typhimurium [6] = test: Antimicrobial activity against Salmonella enterica subsp. enterica serovar Typhimurium ATCC 14028 assessed as growth inhibition rate at 6.8 mg/l after 72 hr by spectrophotometry; conditions: ATCC 14028, 72 h, read-out: GI
How it was run: (§2)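 Salmonella Typhimurium ATCC 14028 grown in nutrient broth at 30 °C, precultured 24 h, then subcultured 1:100 for 18 h before testing. Single volatile compounds (>95% pure) were added. OD was read every 24 h over 72 h in a Bioscreen C, with 10% Tween 80 as the comparison control.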

Salmonella typhimurium [7] = test: Antimicrobial activity against Salmonella enterica subsp. enterica serovar Typhimurium ATCC 14028 assessed as growth inhibition rate at 0.68 mg/l after 72 hr by spectrophotometry; conditions: ATCC 14028, 72 h, read-out: GI; how it was run: as §2
Salmonella typhimurium [8] = test: Antimicrobial activity against Salmonella enterica subsp. enterica serovar Typhimurium ATCC 14028 assessed as growth inhibition rate at 0.12 mg/l after 72 hr by spectrophotometry; conditions: ATCC 14028, 72 h, read-out: GI; how it was run: as §2
Salmonella typhimurium [9] = test: Antimicrobial activity against Salmonella enterica subsp. enterica serovar Typhimurium ATCC 14028 assessed as growth inhibition rate at 0.05 mg/l after 72 hr by spectrophotometry; conditions: ATCC 14028, 72 h, read-out: GI; how it was run: as §2
Salmonella typhimurium [10] = test: Antimicrobial activity against Salmonella enterica subsp. enterica serovar Typhimurium ATCC 14028 assessed as growth inhibition rate at 0.025 mg/l after 72 hr by spectrophotometry; conditions: ATCC 14028, 72 h, read-out: GI; how it was run: as §2
Listeria monocytogenes [11] = test: Antimicrobial activity against Listeria monocytogenes ATCC 19111 assessed as growth inhibition rate at 3.4 mg/l after 72 hr by spectrophotometry; conditions: ATCC 19111, 72 h, read-out: GI
How it was run: (§3)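 L. monocytogenes was grown at 30 °C in tryptic soy broth, subcultured for 18 h, and exposed to pure volatile compounds (>95% purity). Growth was followed by Bioscreen C optical density every 24 h for 72 h against a 10% Tween 80 control.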

Escherichia coli [12] = test: Antimicrobial activity against Escherichia coli O157:H7 ATCC 43894 assessed as growth inhibition rate at 6.8 mg/l after 72 hr by spectrophotometry; conditions: O157:H7 ATCC 43894, 72 h, read-out: GI
Escherichia coli [13] = test: Antimicrobial activity against Escherichia coli O157:H7 ATCC 43894 assessed as growth inhibition rate at 0.68 mg/l after 72 hr by spectrophotometry; conditions: O157:H7 ATCC 43894, 72 h, read-out: GI
Escherichia coli [14] = test: Antimicrobial activity against Escherichia coli O157:H7 ATCC 43894 assessed as growth inhibition rate at 0.12 mg/l after 72 hr by spectrophotometry; conditions: O157:H7 ATCC 43894, 72 h, read-out: GI
Escherichia coli [15] = test: Antimicrobial activity against Escherichia coli O157:H7 ATCC 43894 assessed as growth inhibition rate at 0.05 mg/l after 72 hr by spectrophotometry; conditions: O157:H7 ATCC 43894, 72 h, read-out: GI
Escherichia coli [16] = test: Antimicrobial activity against Escherichia coli O157:H7 ATCC 43894 assessed as growth inhibition rate at 0.025 mg/l after 72 hr by spectrophotometry; conditions: O157:H7 ATCC 43894, 72 h, read-out: GI
Staphylococcus aureus [17] = test: Antimicrobial activity against Staphylococcus aureus ATCC 25923 assessed as growth inhibition rate at 6.8 mg/l after 72 hr by spectrophotometry; conditions: ATCC 25923, 72 h, read-out: GI
How it was run: (§4)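 Staphylococcus aureus ATCC 25923 grown at 37 °C in tryptic soy broth, using an 18 h subculture of a 24 h culture. Individual leaf-volatile compounds (>95% purity) were tested. Bioscreen C optical density was recorded every 24 h for 72 h and compared with a 10% Tween 80 control.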

Staphylococcus aureus [18] = test: Antimicrobial activity against Staphylococcus aureus ATCC 25923 assessed as growth inhibition rate at 0.68 mg/l after 72 hr by spectrophotometry; conditions: ATCC 25923, 72 h, read-out: GI; how it was run: as §4
Staphylococcus aureus [19] = test: Antimicrobial activity against Staphylococcus aureus ATCC 25923 assessed as growth inhibition rate at 0.12 mg/l after 72 hr by spectrophotometry; conditions: ATCC 25923, 72 h, read-out: GI
Vibrio parahaemolyticus [20] = test: Antimicrobial activity against Vibrio parahaemolyticus ATCC 33844 assessed as growth inhibition rate at 3.4 mg/l after 72 hr by spectrophotometry; conditions: ATCC 33844, 72 h, read-out: GI
How it was run: (§5)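 Vibrio parahaemolyticus ATCC 33844 grown at 37 °C in tryptic soy broth with 3% (w/v) NaCl, using an 18 h subculture of a 24 h culture. Pure compounds (>95% purity) were tested. Bioscreen C optical density was read every 24 h for 72 h against a 10% Tween 80 control.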

Staphylococcus aureus [21] = test: Antimicrobial activity against Staphylococcus aureus ATCC 25923 assessed as growth inhibition rate at 0.05 mg/l after 72 hr by spectrophotometry; conditions: ATCC 25923, 72 h, read-out: GI
Staphylococcus aureus [22] = test: Antimicrobial activity against Staphylococcus aureus ATCC 25923 assessed as growth inhibition rate at 0.025 mg/l after 72 hr by spectrophotometry; conditions: ATCC 25923, 72 h, read-out: GI
Salmonella typhimurium [23] = test: Antimicrobial activity against Salmonella enterica subsp. enterica serovar Typhimurium ATCC 14028 assessed as growth inhibition rate at 3.4 mg/l after 72 hr by spectrophotometry; conditions: ATCC 14028, 72 h, read-out: GI; how it was run: as §2
Escherichia coli [24] = test: Antimicrobial activity against Escherichia coli O157:H7 ATCC 43894 assessed as growth inhibition rate at 3.4 mg/l after 72 hr by spectrophotometry; conditions: O157:H7 ATCC 43894, 72 h, read-out: GI
Staphylococcus aureus [25] = test: Antimicrobial activity against Staphylococcus aureus ATCC 25923 assessed as growth inhibition rate at 3.4 mg/l after 72 hr by spectrophotometry; conditions: ATCC 25923, 72 h, read-out: GI; how it was run: as §4
Listeria monocytogenes [26] = test: Antimicrobial activity against Listeria monocytogenes ATCC 19111 assessed as growth inhibition rate at 6.8 mg/l after 72 hr by spectrophotometry; conditions: ATCC 19111, 72 h, read-out: GI; how it was run: as §3
Listeria monocytogenes [27] = test: Antimicrobial activity against Listeria monocytogenes ATCC 19111 assessed as growth inhibition rate at 0.68 mg/l after 72 hr by spectrophotometry; conditions: ATCC 19111, 72 h, read-out: GI; how it was run: as §3
Listeria monocytogenes [28] = test: Antimicrobial activity against Listeria monocytogenes ATCC 19111 assessed as growth inhibition rate at 0.12 mg/l after 72 hr by spectrophotometry; conditions: ATCC 19111, 72 h, read-out: GI; how it was run: as §3
Listeria monocytogenes [29] = test: Antimicrobial activity against Listeria monocytogenes ATCC 19111 assessed as growth inhibition rate at 0.05 mg/l after 72 hr by spectrophotometry; conditions: ATCC 19111, 72 h, read-out: GI; how it was run: as §3
Listeria monocytogenes [30] = test: Antimicrobial activity against Listeria monocytogenes ATCC 19111 assessed as growth inhibition rate at 0.025 mg/l after 72 hr by spectrophotometry; conditions: ATCC 19111, 72 h, read-out: GI; how it was run: as §3
Vibrio parahaemolyticus [31] = test: Antimicrobial activity against Vibrio parahaemolyticus ATCC 33844 assessed as growth inhibition rate at 6.8 mg/l after 72 hr by spectrophotometry; conditions: ATCC 33844, 72 h, read-out: GI; how it was run: as §5
Vibrio parahaemolyticus [32] = test: Antimicrobial activity against Vibrio parahaemolyticus ATCC 33844 assessed as growth inhibition rate at 0.68 mg/l after 72 hr by spectrophotometry; conditions: ATCC 33844, 72 h, read-out: GI; how it was run: as §5
Vibrio parahaemolyticus [33] = test: Antimicrobial activity against Vibrio parahaemolyticus ATCC 33844 assessed as growth inhibition rate at 0.12 mg/l after 72 hr by spectrophotometry; conditions: ATCC 33844, 72 h, read-out: GI
Vibrio parahaemolyticus [34] = test: Antimicrobial activity against Vibrio parahaemolyticus ATCC 33844 assessed as growth inhibition rate at 0.05 mg/l after 72 hr by spectrophotometry; conditions: ATCC 33844, 72 h, read-out: GI
Vibrio parahaemolyticus [35] = test: Antimicrobial activity against Vibrio parahaemolyticus ATCC 33844 assessed as growth inhibition rate at 0.025 mg/l after 72 hr by spectrophotometry; conditions: ATCC 33844, 72 h, read-out: GI
Bacillus cereus [36] = test: Antimicrobial activity against Bacillus cereus ATCC 11778 assessed as growth inhibition rate at 3.4 mg/l after 72 hr by spectrophotometry; conditions: ATCC 11778, 72 h, read-out: GI; how it was run: as §1

Compound C/C=C/C=C/C=O [2,4-HEXADIENAL] has an inhibition of growth at 6.8 µg/mL (Bacillus cereus [1]) of 100%, an inhibition of growth at 0.68 µg/mL (Bacillus cereus [2]) of 45.3% and an inhibition of growth at 0.12 µg/mL (Bacillus cereus [3]) of 10.8%. The inhibition of growth at 0.05 µg/mL (Bacillus cereus [4]) was 9.5%, the inhibition of growth at 0.025 µg/mL (Bacillus cereus [5]) was 10.3% and the inhibition of growth at 6.8 µg/mL (Salmonella typhimurium [6]) was 80.6%. For the same compound, the inhibition of growth at 0.68 µg/mL (Salmonella typhimurium [7]) was 18.4%, the inhibition of growth at 0.12 µg/mL (Salmonella typhimurium [8]) was 12.2% and the inhibition of growth at 0.05 µg/mL (Salmonella typhimurium [9]) was 12.9%. It also gave an inhibition of growth at 0.025 µg/mL (Salmonella typhimurium [10]) of 13.2%, an inhibition of growth at 3.4 µg/mL (Listeria monocytogenes [11]) of 32.4% and an inhibition of growth at 6.8 µg/mL (Escherichia coli [12]) of 20.2%. It also gave an inhibition of growth at 0.68 µg/mL (Escherichia coli [13]) of 1.9%, an inhibition of growth at 0.12 µg/mL (Escherichia coli [14]) of 2.1% and an inhibition of growth at 0.05 µg/mL (Escherichia coli [15]) of 0.5%. The inhibition of growth at 0.025 µg/mL (Escherichia coli [16]) was 0.3%, the inhibition of growth at 6.8 µg/mL (Staphylococcus aureus [17]) was 90.9% and the inhibition of growth at 0.68 µg/mL (Staphylococcus aureus [18]) was 8.8%. The inhibition of growth at 0.12 µg/mL (Staphylococcus aureus [19]) was 6.9%, the inhibition of growth at 3.4 µg/mL (Vibrio parahaemolyticus [20]) was 98.9% and the inhibition of growth at 0.05 µg/mL (Staphylococcus aureus [21]) was 5.3%. For the same compound, the inhibition of growth at 0.025 µg/mL (Staphylococcus aureus [22]) was 7.8%, the inhibition of growth at 3.4 µg/mL (Salmonella typhimurium [23]) was 45.1% and the inhibition of growth at 3.4 µg/mL (Escherichia coli [24]) was 12.7%. For the same compound, the inhibition of growth at 3.4 µg/mL (Staphylococcus aureus [25]) was 89.4%, the inhibition of growth at 6.8 µg/mL (Listeria monocytogenes [26]) was 41.4% and the inhibition of growth at 0.68 µg/mL (Listeria monocytogenes [27]) was 9.2%. The inhibition of growth at 0.12 µg/mL (Listeria monocytogenes [28]) was 7.5%, the inhibition of growth at 0.05 µg/mL (Listeria monocytogenes [29]) was 3.9% and the inhibition of growth at 0.025 µg/mL (Listeria monocytogenes [30]) was 3.9%. It also gave an inhibition of growth at 6.8 µg/mL (Vibrio parahaemolyticus [31]) of 99.1%, an inhibition of growth at 0.68 µg/mL (Vibrio parahaemolyticus [32]) of 20.3% and an inhibition of growth at 0.12 µg/mL (Vibrio parahaemolyticus [33]) of 10.4%. For the same compound, the inhibition of growth at 0.05 µg/mL (Vibrio parahaemolyticus [34]) was 5.8%, the inhibition of growth at 0.025 µg/mL (Vibrio parahaemolyticus [35]) was 6.2% and the inhibition of growth at 3.4 µg/mL (Bacillus cereus [36]) was 67.3%.
